This is a sample that favours compounds with a hit; in the whole collection about 2% have one here.
HNF4A DNA FP – change in binding of human HNF4 alpha to DNA. P41235. HNF4a-FITC DNA binding, fluorescence polarization, 1 h. activity change, % at 10 µM. 0.3% of 360,000 active. AID 1224865; in the data active = activity change above about 30%, passing the limit was not always enough
Target sequence (P41235 whole entry, looked up): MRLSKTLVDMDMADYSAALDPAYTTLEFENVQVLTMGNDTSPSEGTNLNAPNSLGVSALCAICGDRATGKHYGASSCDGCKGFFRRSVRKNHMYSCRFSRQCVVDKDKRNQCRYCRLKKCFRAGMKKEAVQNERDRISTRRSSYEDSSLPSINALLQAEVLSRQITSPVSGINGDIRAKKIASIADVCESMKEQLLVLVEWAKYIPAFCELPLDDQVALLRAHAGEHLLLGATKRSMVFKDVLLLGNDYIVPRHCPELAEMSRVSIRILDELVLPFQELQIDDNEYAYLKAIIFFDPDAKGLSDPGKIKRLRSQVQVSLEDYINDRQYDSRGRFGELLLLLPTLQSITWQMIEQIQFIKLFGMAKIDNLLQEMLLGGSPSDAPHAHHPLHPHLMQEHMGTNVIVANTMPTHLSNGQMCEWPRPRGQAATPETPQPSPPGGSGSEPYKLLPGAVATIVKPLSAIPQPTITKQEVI
ATG4B inhibitor – inhibitors of human ATG4B cysteine protease; ATG4B cleavage of LC3-PLA2, NBD-HPC fluorescence, 1 h; inhibition, % at 8.33 µM; 0.51% of 340,000 active; Q9Y4P1
CSN inh – blocks human CSN-mediated cullin deneddylation; Q92905; Purified CSN, SCF-Nedd8-OG deneddylation, fluorescence polarization; inhibition, % at 12.5 µM; 0.38% of 360,000 active;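 active = pattern-corrected inhibition above about 35%, with an unprinted fluorescence ratio check between 0.5 and 1.5, limit read from the data, passing the limit was not always enough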
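Test system: Human Csn5 produced in HEK293T cells | Compound: 12.5 µM single point | Times: 90 min, room temperature | Signal: Fluorescence polarization readout | Read-out basis: % inhibition of substrate cleavage by Csn5 | Controls: no-enzyme wells high, enzyme-with-substrate wells low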
Rpn11 block – Rpn11 (human) deubiquitinase inhibition; inhibition, % at 20 µM; 0.59% of 360,000 active; O00487; human 26S proteasome, Ub4-pepOG fluorescence polarization; 20S core pre-blocked with epoxomicin; AID 588493;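 active = inhibition at 20 µM, scaled to each plate's controls, above about 33%, limit read from the data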
TPT1 inhibitor – C. albicans TPT1 enzyme inhibition; 0.81% of 300,000 active; recombinant caTPT1, FP RNA substrate dephosphorylation; inhibition, % at 5 µM; AID 1962;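 active = inhibition above the mean of all tested compounds plus 3 SD, set per screening campaign, cut at about 24% in these data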
SENP1 inh – inhibitors of human SENP1 SUMO protease catalytic domain; Q9P0U3; recombinant SENP1 catalytic domain, CyPet-SUMO1-YPet FRET cleavage; inhibition, % at 10 µM; 0.21% of 360,000 active;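 active = inhibition at least 30% at 10 µM, raw YFP signal under a set limit, fluorescence ratio 0.5 to 1.5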
Target sequence (Q9P0U3 419-644 limits assumed): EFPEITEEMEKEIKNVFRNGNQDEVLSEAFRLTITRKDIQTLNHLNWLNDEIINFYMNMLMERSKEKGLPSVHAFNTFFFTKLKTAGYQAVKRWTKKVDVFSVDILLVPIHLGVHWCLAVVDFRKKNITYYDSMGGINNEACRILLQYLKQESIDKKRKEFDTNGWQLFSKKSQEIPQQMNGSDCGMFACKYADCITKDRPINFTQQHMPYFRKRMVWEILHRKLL
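Material: hSENP1 catalytic domain, recombinant; medium: Tris pH 8 with BME, BSA, NP40 and catalase; compound: single concentration of 10 µM compound, 0.5% DMSO final; technique: FRET read of cyan and yellow fluorescence; timing: 50 min enzyme reaction, room temperature, light-protected; reagent: SFCypet-SUMO1-SFYpet substrate at 25 nM; control set: no-enzyme low, enzyme-DMSO high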
Rpn11 confirm – Rpn11 inhibition confirmation, single concentration; 29% of 1,900 active; inhibition, % at 20 µM; shares compounds with Rpn11 block; AID 602318; purified human 26S proteasome, Ub4-pepOG fluorescence polarization; proteasome pretreated with epoxomicin
MMP-2 counter – counter-screen for RPN11 inhibitors: inhibition of human MMP-2; inhibition, % at 20 µM; recombinant MMP-2, FRET peptide cleavage fluorescence; 4% of 1,900 active; shares compounds with Rpn11 block;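 also: human MMP-2 activated beforehand with APMA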
Thrombin inh – blocks bovine thrombin, flagging nonselective RPN11 hits; shares compounds with Rpn11 block; bovine thrombin cleavage of Ub4-pepOG, fluorescence polarization; inhibition, % at 20 µM; 13% of 1,900 active; AID 602333;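 active = mean inhibition at least 40% at 20 µM, or signal 3 deviations below plate average, so some actives read negative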
SENP1 inh conf – confirmation of human SENP1 SUMO protease inhibitors | shares compounds with SENP1 inh | recombinant SENP1, CyPet-SUMO1-YPet FRET cleavage | inhibition, % at 10 µM | 34% of 520 active | AID 651678; in the data active = inhibition mostly above about 35%, no sharp cut-off; inactive = mostly below about 32%
SENP1 kinetic – SENP1 (human) inhibition, kinetic confirmation | shares compounds with SENP1 inh | recombinant SENP1, CyPet-SUMO1-YPet FRET kinetic cleavage | inhibition, % at 10 µM | 26% of 520 active | AID 651690; in the data active = inhibition mostly above about 32%, no sharp cut-off; inactive = mostly below about 29%
HNF4A confirm – change in binding of human HNF4 alpha to DNA, retest; HNF4A-FITC DNA binding, fluorescence polarization, 1 h; AID 1224897; shares compounds with HNF4A DNA FP; activity change, % at 12.5 µM; 99% of 210 active; call rule not given here
A number is an active result; - = inactive; . = no result shown; + = active, no number. Rule as the data show it, unless noted: active = inhibition above about 40%; inactive = the rest.

SMILES	HNF4A DNA FP	ATG4B inhibitor	CSN inh	Rpn11 block	TPT1 inhibitor	SENP1 inh	SENP1 inh conf	SENP1 kinetic	others
Cn1c2ccccc2c2cc(C(=O)OCC(=O)N3CC(=O)Nc4ccccc43)sc21	-	-	-	65	-	35	-	-	Rpn11 confirm=121;MMP-2 counter=-;Thrombin inh=88
CCN(CC)c1nc2cc(C)ccc2cc1/C=C(\C#N)C(N)=O	-	-	-	49	-	79	58	-	Rpn11 confirm=-;MMP-2 counter=-;Thrombin inh=-
Cc1ccnc2nc(C(=O)OCC(=O)c3ccc(NC(=O)CC(C)C)cc3)nn12	-	-	-	-	.	-	.	.
Cc1ccc(N2CC(C)Cn3c2nc2c3c(=O)[nH]c(=O)n2C)cc1C (stereo not given)	-	-	-	-	-	-	.	.
O=C(NC1CCCC1)C(c1ccco1)N1CCC(O)(c2ccc(Cl)cc2)CC1 (stereo not given)	-	.	-	.	.	-	.	.
CCS(=O)(=O)C1=NSC2=NC(=O)/C(=C\c3ccc(OC(=O)c4ccco4)c(OC)c3)C(=N)N21	44	-	-	118	-	-	.	.	Rpn11 confirm=-;MMP-2 counter=-;Thrombin inh=-;HNF4A confirm=59
Cc1ccc(C(=O)NC(=S)Nc2ccc(-c3ccc(CO)o3)cc2)cc1	-	-	-	-	-	-	.	.
CCN1C(=O)N2C[C@H]3CON(C)[C@H]3C[C@H]2c2ccccc21	-	.	-	-	.	-	.	.
CCn1c(SCC(=O)Nc2ccc(-c3nc4ccc(C)cc4s3)cc2)nnc1-c1ccccc1	.	.	.	.	-	.	.	.
CCCOC(=O)Nc1nc2ccccc2o1	-	-	-	-	-	30	-	-
O=C(CSc1ncccn1)N1CCCCCC1	-	-	-	-	.	-	.	.
CN(C)c1ccc(/C=N/NC(=O)C(=O)/C=C2\NC3(CCCC3)Cc3ccccc32)cc1	-	-	-	-	-	53	37	-
O=C(CN1C(=O)/C(=C/c2ccc(F)cc2)SC1=S)N1CCN(CCc2ccccn2)CC1	-	-	-	41.7	-	-	.	.	Rpn11 confirm=-;MMP-2 counter=-;Thrombin inh=-
O=[N+]([O-])c1ccc(Sc2cccc3cccnc23)c([N+](=O)[O-])c1	-	-	-	71	-	-	.	.	Rpn11 confirm=57;MMP-2 counter=-;Thrombin inh=-
NC(=O)CCCn1c(C(=O)c2cc(Cl)c(N)c(Cl)c2)c2ccc([N+](=O)[O-])cc2[n+]1[O-]	-	-	-	-	-	30	-	-
COc1ccc2c(c1)C(c1ccc(C)o1)=NNC(c1cccnc1)=N2	-	-	-	-	-	-	.	.
O=C(Nc1ccc(Oc2cccnc2)cc1)C1CCN(Cc2cc(Cl)ccc2O)CC1	-	-	-	-	-	-	.	.
CCOC(=O)/C=C/c1cccc(C)c1O	-	.	-	.	.	32	-	37
CCCCn1c(/N=C/c2ccc(N(C)C)cc2)nc2ccccc21	49	-	-	52	-	-	.	.	Rpn11 confirm=72;MMP-2 counter=-;Thrombin inh=59;HNF4A confirm=81
O=C(/C=C\Nc1ccc2c(c1)OCO2)c1ccc2c(c1)OCO2	81	-	-	38	-	-	.	.	Rpn11 confirm=-;MMP-2 counter=-;Thrombin inh=-;HNF4A confirm=85
O=C(Nc1ccc2nsnc2c1)N1CCCCC1	-	-	-	-	-	31	-	-
O=Cc1cn(CC(O)Cn2cc(C=O)c3ccccc32)c2ccccc12	-	-	-	-	-	-	.	.
O=c1cc2oc3cc(O)c(O)cc3c(-c3ccccc3O)c-2cc1O	-	-	-	-	.	-	.	.
CCC1CCCCN1CCCNS(=O)(=O)c1ccc2c(c1)oc(=O)n2C (stereo not given)	-	-	-	68	-	31	-	-	Rpn11 confirm=-;MMP-2 counter=-;Thrombin inh=-
CCc1ccc2nc(SCC(=O)Nc3ccccc3N3CCOCC3)c(C#N)cc2c1	-	-	-	-	-	48	-	-
SMILES	HNF4A DNA FP	ATG4B inhibitor	CSN inh	Rpn11 block	TPT1 inhibitor	SENP1 inh	SENP1 inh conf	SENP1 kinetic	others
CC[n+]1c(/C=C/c2c[nH]c3ccccc23)ccc2cc(C)ccc21	.	-	.	.	.	.	.	.
COc1ccc2oc(C(=O)N3CCCc4ccccc43)c(C)c2c1	-	-	-	-	-	-	.	.
O=C(O)c1ccccc1C(=O)Nc1ccccc1NC(=O)c1ccccc1C(=O)O	-	-	-	-	-	88	-	-
O=C(COC(=O)Cn1ccc(=O)[nH]c1=O)Nc1ccc(F)cc1	-	-	-	-	.	-	.	.
COc1ccc(-c2ccc3c(c2)S(=O)(=O)c2cccc(C(=O)NC4CCCC4)c2C3=O)cc1OC	51	-	-	78	.	-	.	.	Rpn11 confirm=-;MMP-2 counter=-;Thrombin inh=-;HNF4A confirm=57
CS(=O)(=O)Nc1ccc(C2=NN(S(C)(=O)=O)C(c3ccccc3)C2)cc1 (stereo not given)	-	-	-	-	-	-	.	.
CCn1c2ccccc2c2cc(/C=N/NC(=O)c3ccccc3C)ccc21	-	-	-	-	-	-	.	.
CC(=O)Nc1ccc(C(=O)Nc2cccc(-c3cnc4ccccc4n3)c2)cc1	48	-	86	+	.	-	.	.	Rpn11 confirm=-;MMP-2 counter=-;Thrombin inh=-;HNF4A confirm=60
Cc1noc(/C=C/Nc2ccc(F)cc2F)c1[N+](=O)[O-]	-	-	-	-	-	-	.	.
COc1ccc(-c2ccc3c(c2)S(=O)(=O)c2cccc(C(=O)NCc4cc(C)oc4C(F)(F)F)c2C3=O)cc1OC	-	-	-	-	.	59	44	34
Cc1ccc2oc(=O)c(/C=C(\O)c3cccs3)nc2c1	-	-	-	.	-	-	.	.
CN1/C(=C\P(=O)(N(C)C)N(C)C)C(C)(C)c2ccccc21	39	-	-	60	-	-	.	.	Rpn11 confirm=-;MMP-2 counter=-;Thrombin inh=-;HNF4A confirm=43
CCOC(=O)/C=C/c1cc(F)ccc1O	-	.	-	.	.	66	40	38
O=C(Cn1nc(CNc2ccc(Cl)cc2)[n+]2c1CCCCC2)c1ccccc1	-	-	-	-	-	-	.	.
C/C(=N\NC(=O)c1cc(-c2cccc(OC(C)C)c2)nc2ccccc12)c1cccnc1	-	-	-	-	.	-	.	.
O=C(NNc1nc2c(F)cccc2s1)c1cc(=O)c2ccccc2o1	-	-	-	-	-	33	66	57
N#C/C(=C\c1c(N(Cc2ccccc2)Cc2ccccc2)nc2ccccn2c1=O)C(N)=O	-	-	-	-	-	-	.	.
